The source of these data is ChEMBL document CHEMBL1155512, “Chemoenzymatic synthesis and cannabinoid activity of a new diazabicyclic amide of phenylacetylricinoleic acid” (Bioorg Med Chem Lett, 2010).

Active and inactive are the calls of the source. No cut-off for these calls is given here.

Data set [1] relates to Rattus norvegicus. The data set is described as follows: Increase of pain perception in Wistar rat assessed as latency at 10 to 40 mg/kg, ip measured after 30 to 45 mins by hotplate method. The data set is classed as functional, organism-based. In outline:
(§1)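 Individually housed rats (22 °C, 12:12 h light–dark, food and water ad libitum) were randomized to ip vehicle, 10, 20 or 40 mg/kg. Extra groups (n = 10) got 20 or 40 mg/kg 15 min after AM251 (3 mg/kg ip); another group got AM251 alone. Pain perception was read as hot-plate latency to signs of discomfort.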

For data set [2], the system named is Rattus norvegicus. The data set is described as follows: Induction addiction in Wistar rat at 20 mg/kg, ip assessed as signs of dependence. The data set is classed as ADME, organism-based. Also on record: dose 20 mg/kg, route intraperitoneal. Conditions: in vivo. In outline:
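Conditioned place preference test at 20 mg/kg; time spent in the drug-paired compartment A was recorded as the index of rewarding effect or dependence.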

Data set [3] relates to Rattus norvegicus. The data set can be described thus: Reduction of core temperature in Wistar rat at 10 to 40 mg/kg, ip measured up to 45 mins in presence of AM251. Type of data set: functional, organism-based. A digest of the protocol:
(§2)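 Individually housed rats (22 °C, 12:12 h light–dark) were randomized to ip vehicle, 10, 20 or 40 mg/kg. Extra groups (n = 10) got 20 or 40 mg/kg 15 min after AM251 (3 mg/kg ip), plus an AM251-alone group. Core temperature was measured with a rectal probe after injection.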

In data set [4] the test system is Rattus norvegicus. The data set is described as follows: Effect on sleep-awake cycle in Wistar rat assessed as increase in rapid eye movement sleep at 20 mg/kg, ip measured up to 4 hrs by electromyographic analysis in presence of AM251. The data set is classed as functional, organism-based. Also noted: dose 20 mg/kg. In outline: (§3)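 Rats (n = 6/group) had two hippocampal EEG electrodes implanted stereotaxically under ketamine/xylazine/acepromazine anaesthesia, then recovered 10 days and habituated 24 h. Two ip injections 15 min apart: DMSO (1 ml/kg) or AM251, then vegetal oil (1 ml/kg) or test drug. Dosing was at dark-phase onset. Wake, SWS and REMS were scored from EEG/EMG as time per hour over 12 h, plus sleep latency.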

Data set [5] concerns Rattus norvegicus. The data set is described as follows: Increase of pain perception in Wistar rat assessed as latency at 20 to 40 mg/kg, ip measured after 30 to 45 mins by hotplate method in presence of AM251. The data set is classed as functional, organism-based. A digest of the protocol:
as §1

For data set [6], the system named is Rattus norvegicus. The data set can be described thus: Reduction of core temperature in Wistar rat at 10 to 40 mg/kg, ip up to 45 mins. Type of data set: functional. The settings on record: dose mg/kg 10-40; route intraperitoneal. In outline:
as §2

Data set [7] has as its system Rattus norvegicus. The data set can be described thus: Reduction of core temperature in ip dosed Wistar rat up to 45 mins. Type of data set: functional, organism-based. In outline: as §2
Data set [8] concerns Rattus norvegicus. The data set is described as follows: Effect on sleep-awake cycle in Wistar rat assessed as increase in rapid eye movement sleep at 20 mg/kg, ip measured up to 4 hrs by electromyographic analysis. Type of data set: functional, organism-based. Also on record: dose 20 mg/kg. A digest of the protocol: as §3
In data set [9] the test system is Rattus norvegicus. The data set can be described thus: Effect on sleep-awake cycle in Wistar rat assessed as increase in non rapid eye movement sleep at 20 mg/kg, ip measured up to 4 hrs by electromyographic analysis. Also on record: dose 20 mg/kg. Type of data set: functional, organism-based. In outline: as §3
In data set [10] the test system is Rattus norvegicus. The data set can be described thus: Increase of pain perception in ip dosed Wistar rat assessed as latency after 30 to 45 mins by hotplate method. The data set is classed as functional, organism-based. In outline:
as §1

The test system of data set [11] is Rattus norvegicus. The data set can be described thus: Reduction of core temperature in Wistar rat at 10 to 40 mg/kg, ip after 15 mins. Type of data set: functional. Conditions: dose mg/kg 10-40; route intraperitoneal. A digest of the protocol: as §2

Take `CCCCCC[C@H](C/C=C\CCCCCCCC(=O)N1CC2CC1CN2C)OC(=O)Cc1ccccc1` (stereo partly specified): the outcome in the data set on Rattus norvegicus [1], in the data set on Rattus norvegicus [8] and with Rattus norvegicus [9] was Active. The Activity entry with Rattus norvegicus [2] is recorded as “Non-toxic”. The result in the data set with Rattus norvegicus [3], in the data set on Rattus norvegicus [4], with Rattus norvegicus [5], in the data set on Rattus norvegicus [7] and in the data set on Rattus norvegicus [10] was inactive. In addition, the T in the data set with Rattus norvegicus [6] came to 1.5 °C; with Rattus norvegicus [11], 1 °C.
